The values below come from ChEMBL document CHEMBL1144722 (J Nat Prod, 2008).

Assay type in all cases: functional, cell-based
The subject of assay [1] is Epithelial cell. The assay is described as follows: (§1) Antiproliferative activity against mouse +SA mammary epithelial cells after 4 days by MTT assay. In a few lines:
(§2)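 Highly malignant +SA mouse mammary epithelial cells kept in serum-free medium with 10 ng/mL EGF and 10 µg/mL insulin as mitogens. Seeded at 5 × 10⁴ cells/well, 6 wells/group, and fed medium containing compound at 0.01–1000 µM, compared with vehicle controls. After 4 days of culture, viable cell number was read by MTT colorimetric assay.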
In general terms: Formazan colour is commonly taken as a measure of viable cells.

Assay [2] in a line: as §1. To be noted: Epithelial cell, 96 h. In short, it runs like this:
as §2

The subject of assay [3] is Epithelial cell. The assay is described as follows: Antiproliferative activity against mouse +SA mammary epithelial cells at 15 to 40 uM after 4 days by MTT assay. In a few lines: as §2

Activity calls are given as the source filed them. The rule behind the calls is not given here.

With `CC(=O)O[C@H]1/C=C(\C)CC/C=C(\C)CC[C@@H](C(C)C)/C=C/[C@@](C)(O)C1`, the result in the assay with Epithelial cell [1] was Active.

As for `C/C1=C\[C@H](OC(=O)NCc2ccccc2)C[C@](C)(O)/C=C/[C@H](C(C)C)CC/C(C)=C/CC1`, in the assay with Epithelial cell [1], the result was inactive.

Broadly, the IC50 is the point on the concentration scale where inhibition reaches its midpoint. A higher IC50 goes with weaker potency in that assay. On to `CC(=O)O[C@H]1/C=C(\C)CC/C=C(\C)[C@@H](O)C[C@@H](C(C)C)/C=C/[C@@](C)(O)C1`, for which it took 20 µM to reach half-maximal inhibition in assay [2] (IC50). Besides, in the assay on Epithelial cell [3], the outcome was Active.

For the compound `C/C1=C\[C@H](OC(=O)NCCCl)C[C@](C)(O)/C=C/[C@H](C(C)C)CC/C(C)=C/CC1`, the result with Epithelial cell [1] was inactive.

As for `CCNC(=O)O[C@H]1/C=C(\C)CC/C=C(\C)CC[C@@H](C(C)C)/C=C/[C@@](C)(O)C1`, in the assay with Epithelial cell [1], the outcome was inactive.

In assay [2], `CC(=O)/C=C/C(CC/C(C)=C/CC/C(C)=C/C(C)=O)C(C)C` (stereo not given) [SECOCEMBRANOID] displayed a 50% inhibitory concentration (IC50) of 15 µM. In the assay on Epithelial cell [3], the outcome was Active.

`CC(C)=CCC/C(C)=C/CC/C(C)=C/CC[C@]1(C)CCc2cc(O)cc(C)c2O1` [DELTA-TOCOTRIENOL] registered an IC50 in assay [2] of 7 µM.

As to `CC(=O)O[C@H]1/C=C(\C)CC[C@H](O)[C@@](C)(SC#N)CC[C@@H](C(C)C)/C=C/[C@@](C)(O)C1`, the outcome in the assay with Epithelial cell [1] was inactive.

The compound `CC(=O)O[C@H]1/C=C(\C)CC/C=C(\C)[C@H](O)C[C@@H](C(C)C)/C=C/[C@@](C)(O)C1` gave an IC50 in assay [2] of 30 µM. In addition, the result in the assay with Epithelial cell [3] was Active.

In the case of `C/C1=C/C(=O)C[C@](C)(O)/C=C/[C@H](C(C)C)CC/C(C)=C/CC1`, the outcome in the assay on Epithelial cell [3] was Active.

With `C/C1=C\C(=O)C[C@](C)(O)/C=C/[C@H](C(C)C)CC/C(C)=C/CC1`, the result in the assay on Epithelial cell [3] was inactive.

Take `CC(=O)O[C@H]1/C=C(\C)CC[C@@H]2OC(=N)S[C@@]2(C)CC[C@@H](C(C)C)/C=C/[C@@](C)(O)C1`: the result with Epithelial cell [1] was inactive.
